Screening data deposited in PubChem by The Scripps Research Institute Molecular Screening Center.
In the library only some 4.6% were active in any assay of this set; here they are far more common.
OX1R antag-1: human HCRTR1 antagonism; O43613; CHO/OX1R cells, Fluo-8 calcium fluorescence, orexin A; inhibition, % at 5 µM; 0.43% of 330,000 active;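 active = inhibition above its plate's threshold, mean inhibition of all tested compounds on the plate plus 3 SD, cut at about 37% in these data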;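 also: 0% = orexin A challenge wells and 100% = SB-334867-A antagonist wells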
Target sequence (O43613 whole entry, looked up): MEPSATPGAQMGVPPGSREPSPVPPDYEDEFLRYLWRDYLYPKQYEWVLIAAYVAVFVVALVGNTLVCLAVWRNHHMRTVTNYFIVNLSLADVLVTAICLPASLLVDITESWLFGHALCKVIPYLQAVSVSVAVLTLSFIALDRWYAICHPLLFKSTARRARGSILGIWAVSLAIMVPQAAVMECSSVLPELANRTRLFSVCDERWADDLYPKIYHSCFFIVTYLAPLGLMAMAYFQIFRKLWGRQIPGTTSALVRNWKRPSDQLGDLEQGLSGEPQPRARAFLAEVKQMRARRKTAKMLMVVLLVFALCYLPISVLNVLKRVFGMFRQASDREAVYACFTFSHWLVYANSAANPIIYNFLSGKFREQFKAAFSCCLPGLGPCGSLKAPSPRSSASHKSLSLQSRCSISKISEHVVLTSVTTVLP
TAAR1 ag: human TAAR1 agonism; Q96RJ0; CHO RD-HGA16 TAAR1, Fluo-8 calcium fluorescence; vehicle wells 0%, saturating PEA agonist 100%; activation, % at 3 µM; 0.99% of 360,000 active; AID 624467;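 active = activation above the mean activation of all test compounds in the run plus 3 SD, cut at about 38% in these data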
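System: CHO-derived RD-HGA16 cells with stable Gα16 and human TAAR1. Times: 17-24 h plating, Fluo-8 75 min 37 °C, 30 min RT. Measured by: calcium-sensitive Fluo-8 signal, excitation 470-495, emission 515-575 nm. Read-out basis: % activation relative to PEA EC100 response. Control set: DMSO and PEA EC100. Repeats: no replicates (n 1).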
GPR7 antag: blocks human GPR7 receptor signaling | AID 1861 | 1.1% of 290,000 active | inhibition, % at 4.4 µM | GPR7-expressing cells, fluorescence antagonist assay; in the data active = inhibition above about 16%, passing the limit was not always enough;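 also: cells stimulated with the agonist NPW; 0% = agonist with vehicle and 100% = vehicle without agonist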
CHO parental Ca: counter-screen: ATP calcium response change in parental CHO cells | inhibition, % at 5.6 µM | parental CHO-K1, ATP-induced calcium, Fluo-8 fluorescence | 0.63% of 330,000 active;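 active = inhibition above that plate's mean sample inhibition plus 3 SD, cut at about 26% in these data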;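 also: 0% = ATP-challenged DMSO wells and 100% = DMSO wells without ATP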
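Assay system – parental CHO cells · Reagent – ATP stimulus · Detection – intracellular calcium via Fluo-8 no-wash fluorescent dye · Evaluation – percent inhibition of ATP-evoked calcium rise, normalized to controls · Controls – ATP wells versus no-ATP DMSO wells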
TAAR1 antagonist: human TAAR1 antagonism | Q96RJ0 | CHO RD-HGA16 TAAR1, Fluo-8 calcium fluorescence, antagonist | inhibition, % at 3 µM | 1.5% of 360,000 active;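 active = inhibition above a per-plate cutoff, the mean inhibition of test compounds on that plate plus 3 SD, cut at about 49% in these data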;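 also: 0% = DMSO plus EC80 beta-PEA response and 100% = DMSO alone without agonist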
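Material: RD-HGA16 CHO cells with stable hTAAR1 and Gα16; Dosing: single nominal final test compound concentration of 3 µM; Schedule: seeding 17-24 h prior, 75-min 37 °C, 30-min RT dye loading; Detection: kinetic Fluo-8 calcium fluorescence measurement; Measure: % inhibition from peak post-agonist over basal fluorescence ratio; Benchmarks: vehicle and agonist controls.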
OX1R antag-2: OX1R (human) antagonism. O43613. OX1R-expressing cells, FRET antagonist read-out. inhibition, % at 6.6 µM. 1.8% of 330,000 active. AID 485270; in the data active = inhibition mostly above about 38%, no sharp cut-off; inactive = mostly below about 40%;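 also: 0% = agonist challenge alone and 100% = reference antagonist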
The depositor's hits bear a star; / = not tested or not shown.

SMILES	OX1R antag-1	TAAR1 ag	GPR7 antag	CHO parental Ca	TAAR1 antagonist	OX1R antag-2
O=C(COc1ccccc1Cl)c1ccc2c(c1)CCCC2	-28	1	-5	28*	20	23
O=C(CSc1nccn1-c1ccc(F)cc1)Nc1ccc2c(c1)OCO2	-10	0	7	-11	-2	35
C=CCNC(=O)C1CC2Cn3c(nc4cc(C)c(C)cc43)C2N1C (configuration not stated)	-11	-2	/	-2	7	-1
Cc1cccc(NC(=O)CC2c3ccccc3Oc3ccccc32)c1	-11	0	3	-12	-14	51*
N#Cc1cc([N+](=O)[O-])ccc1NC(=O)COC(=O)C1CCC(=O)N1 (configuration not stated)	-14	0	/	-5	4	42*
CCOC(=O)CNC(=O)CSc1nnc(NC(=O)c2ccc(C)cc2)s1	-20	0	0	-9	-4	32
O=c1oc(-c2ccccc2[N+](=O)[O-])nc2ccccc12	-2	-1	1	-10	-13	21
CCOC(=O)N1CCN(C2=C(NS(=O)(=O)c3ccccc3)C(=O)c3ccccc3C2=O)CC1	-27	10	-9	-30	-31	68*
Fc1ccc(Nc2nnc(C(F)(F)F)s2)cc1Cl	22	1	3	40*	-10	56*
CC(On1nnc2ccc(S(=O)(=O)N3CCOCC3)cc21)C(=O)Nc1ccccc1F (configuration not stated)	-16	4	/	-23	11	19
CCN(CC)C(=O)c1ccc(COc2ccc(Cl)c(C)c2)o1	-13	3	3	44*	20	19
COc1ccc(OCC(=O)OCC(=O)Nc2cc(S(=O)(=O)N3CCOCC3)ccc2Cl)cc1	-12	7	/	-12	-8	-2
CCCNC(=O)c1noc2c1CCc1ccccc1-2	-16	-1	2	-4	9	11
O=C(NCc1ccc(F)c(F)c1)c1cccc2c(-c3cccnc3)coc12	/	7	/	/	44	/
CC(=O)Nc1cccc(C(=O)OCc2ccc([N+](=O)[O-])cc2)c1	-8	1	-8	-5	-11	18
O=C(c1cc(COc2cccc(C(F)(F)F)c2)on1)N1CCC(c2ccncc2)CC1	31	1	12	60*	-8	22
O=C1/C(=C\c2ccc([N+](=O)[O-])cc2)CCc2ccccc21	-3	0	-10	-9	-29	9
Cc1ccc(NC(=O)CSCC(=O)Nc2ccc(S(=O)(=O)N3CCOCC3)cc2)cc1	-20	4	-9	-11	4	8
CCCn1c(SCC(=O)Nc2cccc(F)c2)nc(O)cc1=O	79*	7	/	40*	11	-6
O=C(N[C@@H](Cc1ccccc1)C(=O)OCc1ccccc1)c1nc[nH]c1C(=O)N1CCc2ccccc2C1	31	7	/	30	59*	14
CCCN1C(=O)/C(=c2\s/c(=C3\C=Cc4ccccc4N3CC)c(=O)n2-c2ccccc2)SC1=S	3	/	-9	5	/	1
COc1ccc(NC(=O)CSc2ccc3c4c(cccc24)C(=O)c2ccccc2-3)cc1	3	20	-5	4	37	1
COc1ccc(C(NC(=O)c2ccco2)c2ccc(OC)c(OC)c2)cc1OC	-3	8	-6	-5	-14	15
O=C(c1nc[nH]c1C(=O)N1CCc2ccccc2C1)N1CCc2ccccc2C1	4	38*	/	-8	48	12
O=C(C1CCC(=O)N1Cc1cccs1)N1CCOCC1 (configuration not stated)	-7	6	-10	-9	18	5
SMILES	OX1R antag-1	TAAR1 ag	GPR7 antag	CHO parental Ca	TAAR1 antagonist	OX1R antag-2
CCOc1cccc(NC(=O)/C(C#N)=C\c2cn(CC(=O)O)c3ccccc23)c1	0	-1	0	-9	-5	55*
CCn1c(O)c(N=NC(=O)c2cccs2)c2ccccc21	8	4	-1	-25	22	76*
COc1ccc(C(=O)OCC(=O)Nc2c(C)n(C)n(-c3ccccc3)c2=O)cc1	-6	0	/	-11	-20	2
CCN(CC)c1c([N+](=O)[O-])c(=O)oc2ccccc12	-4	6	-6	-9	3	8
Cc1ccc(N2CC(C(=O)Nc3ncc([N+](=O)[O-])s3)CC2=O)cc1 (configuration not stated)	-4	4	11	15	27	48
CCOc1cccc(/C=C/c2ccc3cccc(O)c3n2)c1OC	28	2	8	48*	37	9
O=C(Nc1ccc2oc(-c3cccnc3)nc2c1)c1ccco1	-16	5	-12	-15	19	32
CCOc1ccc(S(=O)(=O)Nc2ccn(C)n2)cc1	-8	1	/	-7	-12	3
Cc1ccc(S(=O)(=O)N2CCCCC2)cc1NC(=O)COC(=O)c1ccc(O)cc1	-10	3	2	-4	12	9
O=C1C(Oc2ccc(Cl)cc2)C(c2ccc3c(c2)OCO3)N1CC1CCCO1 (configuration not stated)	-24	14	5	-6	50*	19
COc1ccc(-c2cc(C)no2)cc1S(=O)(=O)Nc1ccc(NC(C)=O)cc1	5	3	-2	-3	-6	10
Nn1c(SCC(=O)NCC2CCCO2)nnc1-c1cc(Cl)ccc1Cl (configuration not stated)	/	-1	/	/	-9	/
CNC(=O)C12N=CNN=C1N(C)C(=O)N2C (configuration not stated)	-11	1	-7	-9	14	30
Cc1ccc(C(=O)NCC(=O)NC2CCCC2)cc1	-9	1	-5	-2	-5	8
O=C(N/N=C/c1ccc(Cl)c([N+](=O)[O-])c1)c1ccc2nc[nH]c2c1	-3	11	4	-6	20	58*
CCOC(=O)c1c(-c2ccccc2)oc2ccc(OCC)cc12	-40	4	-13	-28	-15	14
Nc1scc2c(C(=O)N/N=C/c3ccc(Cl)cc3)nn(-c3ccccc3)c(=O)c12	-1	3	-5	-2	24	47*
CCc1nnc(NC(=O)CCC(=O)Nc2ccc(OC)cc2OC)s1	-27	-1	3	-19	-3	11
Cc1ccc(NC(=O)CCN2C(=O)NC3(CCCC3)C2=O)cc1	/	0	/	/	-11	/
COc1ccccc1CC(NC(C)=O)C(=O)NC1CCN(C(=O)Nc2ccccc2C)CC1 (configuration not stated)	-2	-3	-12	10	-10	7
O=C(c1cc2nc(-c3ccc(F)cc3)cc(C(F)(F)F)n2n1)N1CCCCC1c1cccnc1 (configuration not stated)	-2	-1	-25	42*	19	18
CC(=O)c1c(O)cc(O)c(C(C)=O)c1O	33	/	/	57*	/	72*
Cc1ccc(-c2cc(C(=O)N3CCN(c4ccccc4O)CC3)c3ccccc3n2)o1	-9	14	-14	-3	62*	9
